{"source": "paper PMC10794003", "about": "(European journal of medicinal chemistry, 2023)", "note": "“Also recorded” adds a separate entry of the source."}
{"tested_on": "Nrf2 target genes GSTM3, NQO1, or HMOX1 in NCM460D cells", "assay": "RT-qPCR of Nrf2 target genes in NCM460D cells", "type": "cell-based", "conditions": "24 h incubation at 1, 10 and 100 μM, RT-PCR", "how_it_was_run": "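NCM460D cells exposed to test compound at 1, 10 and 100 μM for 24 h. Positive controls were a reference Keap1-Nrf2 PPI inhibitor (1, 10, 100 μM) and CDDO (10 and 100 nM); 0.1 % DMSO served as the negative control. RNA was quantified, reverse-transcribed to cDNA, and GSTM3, NQO1 and HMOX1 were measured by RT-qPCR, normalized to endogenous GAPDH.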"}
{"smiles": "Cc1ccc(S(=O)(=O)N(CC(=O)O)c2cc(OCC(=O)O)c(N(CC(=O)O)S(=O)(=O)c3ccc(C)cc3)c3ccccc23)cc1", "note": "[compound 18, 2,2′-((2-(Carboxymethoxy)naphthalene-1,4-diyl)bis(tosylazanediyl))diacetic acid]", "transcriptional induction of Nrf2 target genes NQO1, GSTM3 and HMOX1": "similarly high effects"}
{"smiles": "Cc1ccc(S(=O)(=O)N(CC(=O)O)c2cc(CCC(=O)O)c(N(CC(=O)O)S(=O)(=O)c3ccc(C)cc3)c3ccccc23)cc1", "note": "[17b, 2,2′-((2-(2-Carboxyethyl)naphthalene-1,4-diyl)bis(tosylazanediyl))diacetic acid]", "transcriptional induction of Nrf2 target genes NQO1, GSTM3 and HMOX1": "similarly high effects"}
{"smiles": "Cc1ccc(S(=O)(=O)N(CC(=O)O)c2ccc(N(CC(=O)O)S(=O)(=O)c3ccc(C)cc3)c(OCC(=O)O)c2)cc1", "note": "[8g, 2,2′-((2-(Carboxymethoxy)-1,4-phenylene)bis(tosylazanediyl))diacetic acid]", "transcriptional induction of Nrf2 target genes NQO1, GSTM3 and HMOX1": "less transcriptional induction; also recorded: relatively low expressions"}
